Active and inactive are the calls of the source. The rule behind the calls is not given here.
How the values were obtained:
SH-SY5Y [1] = experiment: Cytotoxicity against human SH-SY5Y cells assessed as cell viability at 1 uM after 48 hrs by MTT assay; assay type: functional; settings: read-out: Activity
Procedure, shortened: (§1)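 SH-SY5Y cells in 50% DMEM/50% F-12 with 10% FBS, 2 mM L-glutamine, penicillin and streptomycin, grown 48 h with or without compound. Cells were washed in Locke's solution (pH 7.6), given MTT (250 μg/mL) for 30 min at 37 °C, solubilized in isopropyl alcohol/HCl, and read at 570 nm. Single-point values are % viable cells at 1 μM. IC50s come from fitted full concentration-response curves; mean ± SD of 12 determinations from 3 experiments.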

SH-SY5Y [2] = experiment: Cytotoxicity against human SH-SY5Y cells assessed as cell viability after 48 hrs by MTT assay; assay type: functional, cell-based; procedure, shortened: as §1
HeLa [3] = experiment: Cytotoxicity against human HeLa cells assessed as cell viability after 48 hrs by MTT assay; assay type: functional, cell-based
HeLa [4] = experiment: Cell cycle arrest in human HeLa cells assessed as accumulation at G2/M phase at 3 times IC50 value after 16 hrs using propidium iodide staining by FACS analysis; assay type: functional, cell-based
Procedure, shortened: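 Cells were treated 16 h with vehicle or 3 × IC50 compound, washed in PBS, fixed in ice-cold 30:70 PBS/EtOH, and stored at −20 °C. They were then treated with RNase (100 μg/mL) for 30 min at RT and stained with propidium iodide (100 μg/mL) in PBS with 5 mM EDTA for 30 min in the dark. DNA content was read by flow cytometry, representative of three experiments.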

[5] = target: T1, Tubulin alpha (Homo sapiens) (UniProt P0DPH7+P68366+Q71U36+P68363+Q9BQE3+Q6PEY2+A6NHL2+Q9NY65); experiment: Inhibition of tubulin alpha in human SH-SY5Y cells assessed as inhibition of tubulin alpha polymerization at 3 times IC50 value after 24 hrs by immunofluorescence; assay type: cell-based
Procedure, shortened: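 Cells were fixed in 3.7% paraformaldehyde for 20 min, permeabilized in ice-cold 80% MeOH, and blocked with 0.2% fish gelatine. Staining used anti-α-tubulin (1:1000, 20 min RT), then Alexa 488 anti-mouse with DRAQ5 nuclear stain. Imaging was by confocal microscopy with a 63× oil objective.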

[6] = target: T1, Tubulin alpha (Homo sapiens); experiment: Inhibition of tubulin alpha polymerization in human HeLa cells assessed as decreased pelletable tubulin alpha fraction at 3 times IC50 value after 16 hrs by Western blotting in presence of paclitaxel; assay type: cell-based
Procedure, shortened: (§2)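 Cells were grown 16 h with or without drug (3 × IC50), trypsinized, and lysed 10 min at RT in hypotonic buffer (20 mM Tris-HCl pH 6.8, 1 mM MgCl2, 2 mM EGTA, 0.5% NP-40, protease inhibitors) containing 4 μg/mL paclitaxel. Protein-normalized lysate (50 μg) was spun at 13 000 rpm for 15 min. Pellet (polymerized) and supernatant (free) fractions were run on 10% SDS-PAGE and blotted with anti-α-tubulin, read by chemiluminescence.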

[7] = target: T1, Tubulin alpha (Homo sapiens); experiment: Inhibition of tubulin alpha polymerization in human HeLa cells assessed as increase in soluble tubulin alpha fraction at 3 times IC50 value after 16 hrs by Western blotting in presence of paclitaxel; assay type: cell-based; procedure, shortened: as §2
[8] = Inhibition of tubulin alpha polymerization; settings: concentration not given here

Structure (SMILES)	viability at 1 µM (SH-SY5Y [1]) [%]	IC50 (SH-SY5Y [2]) [nM]	IC50 (HeLa [3]) [nM]	also measured
COc1cc(-c2cscc2-c2ccc(Cl)c(C(F)(F)F)c2)cc(OC)c1OC	91	–	–	–
COc1ccc(/C=C\c2cc(OC)c(OC)c(OC)c2)cc1O [COMBRETASTATIN A4]	23	2.3	1.7	Activity (HeLa [4]): Active; tubulin polymerization inhibition (qualitative call) [5]: Active; inhibition [6]: Active; inhibition [7]: Active
COc1cc(-c2cscc2-c2ccc(OC(F)(F)F)cc2)cc(OC)c1OC	93	–	–	–
COc1cc(-c2cscc2-c2cccc(C#N)c2)cc(OC)c1OC	97	–	–	–
COc1cc(-c2cscc2-c2cccc3ncccc23)cc(OC)c1OC	100	–	–	–
COc1cc(-c2cscc2-c2cccc3ccccc23)cc(OC)c1OC	83	–	–	–
COc1ccc(-c2occc2-c2cc(OC)c(OC)c(OC)c2)cc1	24	34	170	tubulin polymerization inhibition (qualitative call) [5]: Active
COc1cc(-c2cscc2-c2ccc(O)cc2)cc(OC)c1OC	93	–	–	–
COc1ccc(-c2cscc2-c2cc(OC)c(OC)c(OC)c2)cc1	31	480	420	–
COc1cc(-c2cscc2-c2cccc(OC)c2OC)cc(OC)c1OC	90	–	–	–
COc1ccc(-c2cscc2-c2cc(OC)c(OC)c(OC)c2)cc1F	52	–	–	–
COc1cccc(-c2cscc2-c2cc(OC)c(OC)c(OC)c2)c1	49	–	–	–
COc1cc(-c2cscc2-c2cc(OC)c(OC)c(OC)c2)cc(OC)c1OC	91	–	–	–
COc1ccc(C2=C(c3cc(OC)c(OC)c(OC)c3)CCC2)cc1O	33	37	300	Activity (HeLa [4]): Active; tubulin polymerization inhibition (qualitative call) [5]: Active; inhibition [6]: Active; inhibition [7]: Active
COc1ccc(-c2ccoc2-c2cc(OC)c(OC)c(OC)c2)cc1	23	28	17	–
COc1cc(-c2cscc2-c2ccc(SC)cc2)cc(OC)c1OC	51	–	–	–

Structure (SMILES)	viability at 1 µM (SH-SY5Y [1]) [%]	IC50 (SH-SY5Y [2]) [nM]	IC50 (HeLa [3]) [nM]	also measured
COc1cc(-c2cscc2-c2ccc(C)c(F)c2)cc(OC)c1OC	30	310	420	Activity (HeLa [4]): Active
COc1ccc(-c2cscc2-c2cc(OC)c(OC)c(OC)c2)cc1O	29	79	200	Activity (HeLa [4]): Active; tubulin polymerization inhibition (qualitative call) [5]: Active; inhibition [6]: Active; inhibition [7]: Active
COc1cc(-c2cscc2-c2ccc3c(c2)OCO3)cc(OC)c1OC	65	–	–	–
COc1cc(-c2cscc2-c2cccc(C(F)(F)F)c2)cc(OC)c1OC	91	–	–	–
COc1cc(-c2cscc2-c2cnc3ccccc3c2)cc(OC)c1OC	45	–	–	–
COc1cc(-c2cscc2-c2ccc3c(c2)OCCO3)cc(OC)c1OC	27	350	420	Activity (HeLa [4]): Active
COc1ccc(-c2cscc2-c2cc(OC)c(OC)c(OC)c2)cc1C	80	–	–	–
COc1ccc(-c2ccoc2-c2cc(OC)c(OC)c(OC)c2)cc1O	23	2.4	3.1	Activity (HeLa [4]): Active; tubulin polymerization inhibition (qualitative call) [5]: Active; inhibition [6]: Active; inhibition [7]: Active
COc1ccc(-c2cscc2-c2cc(OC)c(OC)c(OC)c2)cc1OC	94	–	–	–
COc1ccc(-c2cscc2-c2cc(OC)c(OC)c(OC)c2)c(OC)c1	90	–	–	–
COc1cc(-c2cscc2-c2cccc([N+](=O)[O-])c2)cc(OC)c1OC	108	–	–	–
COc1cc(-c2cscc2-c2ccc(C)c(C)c2)cc(OC)c1OC	84	–	–	–
COc1cccc(-c2cscc2-c2cc(OC)c(OC)c(OC)c2)c1F	28	330	430	–
COc1ccc(-c2occc2-c2cc(OC)c(OC)c(OC)c2)cc1O	20	9.4	20	Activity (HeLa [4]): Active; inhibition [6]: Active; inhibition [7]: Active; inhibition [8]: 50%
COc1ccc(-c2cscc2-c2cc(OC)c(OC)c(OC)c2)cn1	82	–	–	–
COc1cc(-c2cscc2-c2cccnc2)cc(OC)c1OC	109	–	–	–

Source: ChEMBL document CHEMBL1800052, “Regioselective Suzuki coupling of dihaloheteroaromatic compounds as a rapid strategy to synthesize potent rigid combretastatin analogues” (J Med Chem, 2011)
